The species named for assay [1] is Cavia porcellus. As to the kind of experiment: The compound was evaluated for the antagonistic activity against DAGO (mu-receptor) in guinea pig ileum. The format is functional.
For assay [2], the species on record is Cavia porcellus. Briefly: The compound was evaluated for the antagonistic activity against dynorphin A in guinea pig ileum. The format is functional. The method in brief:
(§1)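 Isolated electrically stimulated organ (guinea pig ileum myenteric plexus-longitudinal muscle; rabbit vas deferens), run with a peptidase-inhibitor mixture, twitch contractions recorded. In the antagonism test, the peptide concentration was set to depress the twitch by 20-40%. Analogue tested up to 10 μM. Ke is the concentration reducing the effect of a double dynorphin A dose to that of a single dose. Mean ± SEM of at least four independent measurements.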

Assay [3] deals with Kappa-type opioid receptor (Cavia porcellus, UniProt P41144). Briefly: Compound was evaluated for the inhibition of [3H]bremazocine binding to Opioid receptor kappa 1 in guinea pig cerebellum membrane homogenates. Format: cell membranes. The method in brief: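 Guinea pig cerebellum crude membranes were incubated with [3H]bremazocine (0.5 nM) at 25 °C for 60 min with peptidase inhibitors. Values are the mean ± SEM of at least three independent observations.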

In assay [4] the target is T1, Kappa-type opioid receptor (Homo sapiens, UniProt P41145). As to the kind of experiment: Compound was evaluated for the agonistic activity against Opioid receptor kappa 1 in rabbit vas deferens. The format is functional, Oryctolagus cuniculus. The settings on record: target entry is the homologue from another species. The procedure, abridged: (§2)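 Isolated organs (guinea pig ileum myenteric plexus-longitudinal muscle, hamster vas deferens, rabbit vas deferens) were electrically stimulated, and inhibition of the evoked twitch contractions was recorded. The bath held a peptidase inhibitor mixture. Peptides were tested up to 10 μM.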

The target of assay [5] is Delta-type opioid receptor (Rattus norvegicus, UniProt P33533). Briefly: Compound was evaluated for the inhibition of [3H]DSLET([[3H]D-Ser2,Leu5,Thr6]enkephalin binding to Opioid receptor delta 1 in rat brain homogenates. Format: tissue-based.
Assay [6] concerns the target Delta-type opioid receptor (Rattus norvegicus) (UniProt P33533). Briefly: Hill coefficient value was measured against delta sites in rat brain homogenates. The format is tissue-based.
Assay [7] concerns the target Mu-type opioid receptor (Rattus norvegicus) (UniProt P33535). As to the kind of experiment: Hill coefficient value was measured against mu sites in rat brain homogenates. The format is tissue-based.
For assay [8], the target named is Kappa-type opioid receptor (Cavia porcellus) (UniProt P41144). Briefly: Hill coefficient value was measured against Opioid receptor kappa 1 in guinea pig cerebellum membrane homogenates. The format is cell membranes.
Assay [9] addresses Mu-type opioid receptor (Cavia porcellus, UniProt P97266). As to the kind of experiment: Compound was evaluated for the agonistic activity against Opioid receptor mu 1 in guinea pig ileum. Format: functional, tissue-based. The method in brief: as §2
The species entered for assay [10] is Oryctolagus cuniculus. Briefly: The compound was evaluated for the antagonistic activity in rabbit vas deferens. Format: functional. The procedure, abridged: as §1
Assay [11] relates to Delta-type opioid receptor. Briefly: Receptor selectivity index is the ratio of the apparent KI at delta opioid receptor over the apparent KI at the highest affinity site. The procedure, abridged: (§3)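 RSI is the apparent KI at the given site divided by the apparent KI at the highest-affinity site. KI values come from [3H]DAGO (μ) and [3H]DSLET (δ) binding in rat brain membranes and [3H]bremazocine (κ) binding in guinea pig cerebellum membranes, all at 25 °C with peptidase inhibitors.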

Assay [12] has as its target T1, Kappa-type opioid receptor. As to the kind of experiment: Receptor selectivity index is the ratio of the apparent KI at kappa opioid receptor over the apparent KI at the highest affinity site. The method in brief: as §3
For assay [13], the target named is Mu-type opioid receptor (Rattus norvegicus, UniProt P33535). As to the kind of experiment: Compound was evaluated for the inhibition of [3H]DAGO([[3H]D-Ala,MePhe4,Glyol5]enkephalin) binding to mu sites in rat brain homogenates. Format: tissue-based.
The subject of assay [14] is Cricetinae gen. sp. As to the kind of experiment: The compound was evaluated for the antagonistic activity in hamster vas deferens. Format: functional, Cricetulus griseus. The method in brief: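 Agonist concentration chosen to depress twitch height by 20-40%. Ke is the peptide concentration that reduces the effect of a double agonist dose to that of a single dose. Peptide tested up to 10 μM. At least four independent measurements.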

Each structure is given as a SMILES string. pIC50, pKi: −log10 of the molar value.

Chain of Kappa-type opioid receptor (Cavia porcellus) (P41144 whole entry): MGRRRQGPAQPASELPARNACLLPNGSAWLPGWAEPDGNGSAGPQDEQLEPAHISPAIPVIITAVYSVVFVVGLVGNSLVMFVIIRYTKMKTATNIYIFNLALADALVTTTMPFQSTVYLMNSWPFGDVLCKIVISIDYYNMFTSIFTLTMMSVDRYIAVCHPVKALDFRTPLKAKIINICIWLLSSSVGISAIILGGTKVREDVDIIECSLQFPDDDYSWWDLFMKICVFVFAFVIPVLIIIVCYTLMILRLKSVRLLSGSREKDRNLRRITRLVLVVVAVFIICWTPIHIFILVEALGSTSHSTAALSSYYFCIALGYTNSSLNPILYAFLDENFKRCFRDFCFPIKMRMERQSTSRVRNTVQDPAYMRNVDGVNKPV
Chain of Kappa-type opioid receptor (Cavia porcellus, UniProt P41144) (P41144 whole entry): as above
Chain of Delta-type opioid receptor (Rattus norvegicus, UniProt P33533) (P33533 whole entry): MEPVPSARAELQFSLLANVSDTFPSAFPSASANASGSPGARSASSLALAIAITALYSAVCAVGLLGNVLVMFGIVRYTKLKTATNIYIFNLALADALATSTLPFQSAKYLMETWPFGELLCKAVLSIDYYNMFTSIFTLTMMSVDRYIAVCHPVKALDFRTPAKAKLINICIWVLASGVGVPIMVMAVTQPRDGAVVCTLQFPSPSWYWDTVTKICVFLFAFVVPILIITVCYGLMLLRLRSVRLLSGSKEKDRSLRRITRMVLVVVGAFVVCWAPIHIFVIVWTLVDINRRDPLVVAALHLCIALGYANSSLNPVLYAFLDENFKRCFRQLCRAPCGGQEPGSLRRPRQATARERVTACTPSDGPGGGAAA
Chain of Delta-type opioid receptor (Rattus norvegicus) (P33533 whole entry): as above
Chain of Mu-type opioid receptor (Rattus norvegicus, UniProt P33535) (P33535 whole entry): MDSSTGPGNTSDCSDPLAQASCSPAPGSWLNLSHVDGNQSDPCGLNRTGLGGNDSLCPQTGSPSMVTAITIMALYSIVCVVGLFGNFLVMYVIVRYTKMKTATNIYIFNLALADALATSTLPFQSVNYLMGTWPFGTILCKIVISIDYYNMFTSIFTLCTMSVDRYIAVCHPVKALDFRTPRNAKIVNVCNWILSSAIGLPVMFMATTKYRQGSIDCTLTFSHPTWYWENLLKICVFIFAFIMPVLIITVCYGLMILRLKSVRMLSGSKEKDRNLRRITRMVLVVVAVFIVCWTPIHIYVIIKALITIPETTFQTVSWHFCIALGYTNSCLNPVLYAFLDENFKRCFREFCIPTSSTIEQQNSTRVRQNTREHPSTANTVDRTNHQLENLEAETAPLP
Chain of Mu-type opioid receptor (Rattus norvegicus) (P33535 whole entry): as above
T1 sequence (P41145 whole entry): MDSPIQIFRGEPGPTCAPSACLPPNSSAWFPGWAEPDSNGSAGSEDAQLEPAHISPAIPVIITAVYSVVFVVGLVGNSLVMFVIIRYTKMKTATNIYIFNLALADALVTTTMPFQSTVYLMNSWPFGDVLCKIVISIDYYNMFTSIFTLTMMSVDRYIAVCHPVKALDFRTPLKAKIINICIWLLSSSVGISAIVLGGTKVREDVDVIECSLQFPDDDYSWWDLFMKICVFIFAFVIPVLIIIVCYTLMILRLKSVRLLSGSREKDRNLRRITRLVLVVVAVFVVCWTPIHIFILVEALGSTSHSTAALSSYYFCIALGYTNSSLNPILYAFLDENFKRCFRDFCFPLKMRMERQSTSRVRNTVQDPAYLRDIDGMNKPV
Chain of Mu-type opioid receptor (Cavia porcellus, UniProt P97266) (P97266 whole entry): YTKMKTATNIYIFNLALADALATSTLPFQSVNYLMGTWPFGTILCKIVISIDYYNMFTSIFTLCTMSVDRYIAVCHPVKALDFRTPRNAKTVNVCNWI

Usually pKi stands for −log10 of the Ki, conventionally taken in molar units. As a reminder, the pIC50 is the negative decadic logarithm of the IC50, by convention in mol/L. Low readings indicate a high IC50, high ones a low IC50. The Hill coefficient is a measure of the steepness of the concentration-response curve. As to `CC(C)C[C@H](NC(=O)[C@@H](Cc1c[nH]c2ccccc12)NC(=O)CNC(=O)CNC(=O)[C@@H](N)Cc1ccc(O)cc1)C(=O)N[C@@H](CCCN=C(N)N)C(=O)N[C@@H](CCCN=C(N)N)C(=O)N[C@H](Cc1c[nH]c2ccccc12)C(=O)N[C@@H](CCCN=C(N)N)C(=O)N1CCC[C@@H]1C(=O)N[C@@H](CCCCN)C(=O)O`, the Ke stood at 249 nM in assay [1], 606 nM in assay [2] and 1432 nM in [10]. The pKi was 7.14 in assay [3], 6.20 in assay [5] and 6.85 in assay [13]. Moreover, the pIC50 in assay [4] and in [9] was less than 5.00 each time. Moreover, the Hill coefficient is 0.92 in [6], 1.06 in [7] and 0.85 in assay [8]. The values for the Ratio in [11] and in assay [12] were 8.6 and 1, respectively.

Turning to `CC[C@H](C)[C@H](NC(=O)[C@H](CCCN=C(N)N)NC(=O)[C@H](CCCN=C(N)N)NC(=O)[C@H](CC(C)C)NC(=O)[C@H](Cc1ccccc1)NC(=O)CNC(=O)CNC(=O)[C@@H](N)Cc1ccc(O)cc1)C(=O)N[C@@H](CCCN=C(N)N)C(=O)N1CCC[C@H]1C(=O)N[C@@H](CCCCN)C(=O)N[C@@H](CC(C)C)C(=O)N[C@@H](CCCCN)C(=O)N[C@@H](Cc1c[nH]c2ccccc12)C(=O)N[C@@H](CC(=O)O)C(=O)N[C@@H](CC(N)=O)C(=O)N[C@@H](CCC(=O)O)C(=O)O`, the Hill coefficient in assay [8] amounted to 0.79.

Consider `CC(C)C[C@H](NC(=O)[C@@H](Cc1c[nH]c2ccccc12)NC(=O)CNC(=O)[C@@H](Cc1c[nH]c2ccccc12)NC(=O)[C@@H](N)Cc1ccc(O)cc1)C(=O)N[C@@H](CCCN=C(N)N)C(=O)N[C@@H](CCCN=C(N)N)C(=O)N[C@H](Cc1c[nH]c2ccccc12)C(=O)N[C@@H](CCCN=C(N)N)C(=O)N1CCC[C@@H]1C(=O)N[C@@H](CCCCN)C(=O)O`, for which the Ke is recorded as 83 nM in assay [1], 61 nM in assay [2] and 293 nM in assay [10]. The figures for the pKi in assay [3], in assay [5] and in assay [13] were 7.62, 6.87 and 7.29, respectively. Further, the pIC50 in assay [4] and in assay [9] was less than 5.00 each time. Also, the Hill coefficient amounted to 0.86 in assay [6], 0.89 in assay [7] and 0.85 in assay [8]. The Ratio is 5.6 in [11] and 1 in assay [12].

For `CC(C)C[C@H](NC(=O)[C@H](Cc1ccccc1)NC(=O)CNC(=O)CNC(=O)[C@@H](N)Cc1ccc(O)cc1)C(=O)N[C@@H](CCCN=C(N)N)C(=O)N[C@@H](CCCN=C(N)N)C(=O)N[C@H](Cc1c[nH]c2ccccc12)C(=O)N[C@@H](CCCN=C(N)N)C(=O)N1CCC[C@@H]1C(=O)N[C@@H](CCCCN)C(=O)O`, the pKi in assay [3] was 10.31; in assay [5], 8.27; in assay [13] it was 9.24. Also, the pIC50 in assay [4] was 7.89; in assay [9], 8.55. Also, the Hill coefficient in assay [6] was 0.98; in assay [7], 0.86; in assay [8], 1. Also, the Ratio was 110 in assay [11] and 1 in [12].

Consider `CC[C@H](C)[C@H](NC(=O)[C@H](CCCN=C(N)N)NC(=O)[C@H](CCCN=C(N)N)NC(=O)[C@H](CC(C)C)NC(=O)[C@H](Cc1ccccc1)NC(=O)CNC(=O)CNC(=O)[C@@H](N)Cc1ccc(O)cc1)C(=O)N[C@@H](CCCN=C(N)N)C(=O)N1CCC[C@@H]1C(=O)N[C@@H](CCCCN)C(=O)O`, for which the pIC50 in [4] is 7.92.

Regarding `CC(C)C[C@H](NC(=O)[C@H](Cc1ccccc1)NC(=O)[C@@H](Cc1c[nH]c2ccccc12)NC(=O)CNC(=O)[C@@H](N)Cc1ccc(O)cc1)C(=O)N[C@@H](CCCN=C(N)N)C(=O)N[C@@H](CCCN=C(N)N)C(=O)N[C@H](Cc1c[nH]c2ccccc12)C(=O)N[C@@H](CCCN=C(N)N)C(=O)N1CCC[C@@H]1C(=O)N[C@@H](CCCCN)C(=O)O`, the Ke in [1] was found to be 40.5 nM; in assay [2], 10.3 nM; in [14], 1127 nM; in [10], 1127 nM. Besides, the negative-log Ki (pKi) in assay [3] was 7.71; in [5] it was 5.99; in assay [13] it was 6.49. Besides, the pIC50 in assay [4] was less than 5.00; in assay [9], 6.65. Besides, the Hill coefficient in [6] was 1.07; in assay [7], 1.31; in assay [8], 1.03. Further, the Ratio in [11] worked out at 53; in [12] it was 1.

With `NCCCC[C@H](NC(=O)[C@H]1CCCN1C(=O)[C@H](CCCN=C(N)N)NC(=O)[C@@H](Cc1c[nH]c2ccccc12)NC(=O)[C@H](CCCN=C(N)N)NC(=O)[C@H](CCCN=C(N)N)NC(=O)[C@@H](Cc1c[nH]c2ccccc12)NC(=O)[C@H](Cc1ccccc1)NC(=O)CNC(=O)CNC(=O)[C@@H](N)Cc1ccc(O)cc1)C(=O)O`, the Ke turned out to be 13.9 nM in assay [1] and 199 nM in [10]. Moreover, the pKi was 7.69 in [3], 6.52 in [5] and 7.69 in assay [13]. The negative logarithm of the IC50 (pIC50) in assay [4] was less than 5.00; in [9], 7.16. Moreover, the Hill coefficient in assay [6] stood at 0.9; in assay [7] it was 1.23; in assay [8], 0.96. The values for the Ratio in assay [11] and in assay [12] were 15 and 1, respectively.

In assay [4], `CC[C@H](C)[C@H](NC(=O)[C@H](CCCNC(=N)N)NC(=O)[C@H](CCCNC(=N)N)NC(=O)[C@H](CC(C)C)NC(=O)[C@H](Cc1ccccc1)NC(=O)CNC(=O)CNC(=O)[C@@H](N)Cc1ccc(O)cc1)C(=O)N[C@@H](CCCNC(=N)N)C(=O)N1CCC[C@H]1C(=O)N[C@@H](CCCCN)C(=O)O` [DYNORPHIN A (1-11)] had a negative-log IC50 (pIC50) of 7.88.

In turn, `CC[C@H](C)[C@H](NC(=O)[C@H](CCCNC(=N)N)NC(=O)[C@H](CCCNC(=N)N)NC(=O)[C@H](CC(C)C)NC(=O)[C@H](Cc1ccccc1)NC(=O)CNC(=O)CNC(=O)[C@@H](N)Cc1ccc(O)cc1)C(=O)N[C@@H](CCCNC(=N)N)C(=O)N1CCC[C@H]1C(=O)N[C@@H](CCCCN)C(=O)N[C@@H](CC(C)C)C(=O)N[C@@H](CCCCN)C(=O)N[C@@H](Cc1c[nH]c2ccccc12)C(=O)N[C@@H](CC(=O)O)C(=O)N[C@@H](CC(N)=O)C(=O)N[C@@H](CCC(N)=O)C(=O)O` had a pKi in assay [3] of 9.64.

For `CC(C)C[C@H](NC(=O)[C@H](Cc1ccccc1)NC(=O)CNC(=O)[C@@H](Cc1c[nH]c2ccccc12)NC(=O)[C@@H](N)Cc1ccc(O)cc1)C(=O)N[C@@H](CCCN=C(N)N)C(=O)N[C@@H](CCCN=C(N)N)C(=O)N[C@H](Cc1c[nH]c2ccccc12)C(=O)N[C@@H](CCCN=C(N)N)C(=O)N1CCC[C@@H]1C(=O)N[C@@H](CCCCN)C(=O)O`, the Ke in assay [2] is 206 nM; in assay [10], 433 nM. Further, the pKi in [3] is 6.82; in assay [5], 6.25; in assay [13] it was 6.99. The figures for the pIC50 in assay [4] and in [9] were less than 5.00 and 5.05, respectively. Besides, the results for the Hill coefficient in assay [6], in assay [7] and in assay [8] were 0.72, 1.15 and 0.83, respectively. The Ratio in assay [11] came out at 5.5; in assay [12] it was 1.5.

Values taken from ChEMBL document CHEMBL1123230, “Synthesis and biological activities of dynorphin A analogues with opioid antagonist properties” (J Med Chem, 1986).
